# Assay outcomes (PubChem)
# Only some compounds are listed: those with a hit (about 3% of all), similar ones and a draw of the others.
# SIRT5 block = inhibitors of human sirtuin-5 desuccinylase; 330,000 tested, 1.1% active; Q9NXA8; Purified SirT5, succinyl-peptide AMC, trypsin-coupled fluorescence; inhibition, % at 15 µM; AID 652115; in the data active means inhibition above about 15%; inconclusive means no clear call, values can overlap the other calls
# Target sequence (Q9NXA8 whole entry, looked up): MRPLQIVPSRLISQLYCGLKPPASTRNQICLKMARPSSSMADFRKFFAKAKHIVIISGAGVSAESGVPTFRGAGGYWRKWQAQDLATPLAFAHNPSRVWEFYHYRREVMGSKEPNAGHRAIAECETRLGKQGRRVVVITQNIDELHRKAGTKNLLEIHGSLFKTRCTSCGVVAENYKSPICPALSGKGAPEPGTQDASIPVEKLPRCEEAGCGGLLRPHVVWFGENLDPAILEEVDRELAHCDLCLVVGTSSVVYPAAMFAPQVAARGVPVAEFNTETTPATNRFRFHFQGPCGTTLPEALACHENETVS
# PGC1a acetyl inh = lowers PGC1a acetylation signal in U2OS cells | inhibition, % at 15.6 µM | AlphaScreen anti-acetyl-lysine; with virally co-expressed GCN5 acetyltransferase | 350,000 tested, 0.17% active;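 active means every replicate shows inhibition of at least 40%; inconclusive means mean inhibition at least 40% but some replicate below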;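 further: 0% = neutral control wells and 100% = positive control wells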
# Cneo AK release = causes C. neoformans cell lysis. AID 651654. adenylate kinase release luminescence, 4 h; normalised: neutral wells 0, clomiphene wells 100. 360,000 tested, 0.2% active. lysis activity, % at 15 µM;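 active means mean lysis activity across replicates of at least 80%, whatever share of replicates individually reach that level; inactive means mean lysis activity below 80%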
#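 Material: C. neoformans cells | Amount: Yeast cell density of 5 × 10^6 cells/mL | Medium: Fresh YPD growth medium | Dosing: Single dose | Times: Static 4 h at 37 °C with compound, 1 h detection | Detection: AK luminescence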
# C2C12 statin = suppressors of simvastatin-induced myotoxicity in C2C12 myotubes; ATP luminescence, 48 h; scaled: DMSO 0, geranylgeraniol control 100; rescue of ATP level, % at 7.49 µM; 330,000 tested, 0.78% active; AID 602340;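 active means mean ATP rescue above about 67%, or every replicate alone reaching that limit, limit read from the data, passing the limit was not always enough; inconclusive means no clear call, values can overlap the other calls; inactive means mean under the limit and some replicate under it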;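 further: myotubes were challenged with 10 µM simvastatin during compound exposure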
# S100A4 MyoIIA = S100A4-myosin IIA interaction inhibition | P26447 | S100A4/TAMRA-MyoIIA peptide fluorescence polarization | inhibition, % at 10.7 µM | 360,000 tested, 0.14% active | AID 652163;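 active means mean inhibition of at least 70% across replicates, with every replicate also reaching that level; inconclusive means mean inhibition reaches 70% but some replicates fall short; inactive means mean inhibition below 70%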
# Target sequence (P26447 whole entry, looked up): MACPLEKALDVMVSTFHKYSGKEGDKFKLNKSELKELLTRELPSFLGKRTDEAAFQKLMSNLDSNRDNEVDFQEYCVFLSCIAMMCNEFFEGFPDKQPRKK
#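 Compound dosing: one dose per compound; test system: human S100A4 monomer with TAMRA-labelled myosin IIA peptide; probe or stimulus: TAMRA-labelled myosin IIA heavy-chain peptide probe, 5 nM; medium: HEPES buffer with Ca2+, pH 7.2; schedule: 5 min incubation before reading; benchmarks: neutral control DMSO, positive control TFP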
# Ecoli rRNA inh = selective bacterial rRNA inhibition in E. coli; AID 720706; 350,000 tested, 1.6% active; GFP signal change (wild-type ribosome), % (concentration not given with the values); E. coli WT GFP vs humanized-ribosome RFP mutants, fluorescence, 24 h; active compounds read low; DMSO median 0, no signal -100;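 active means significant combined selectivity score with lowered wild-type GFP, culture density cut under 30%, mutant RFP and density less affected; inactive means any of these conditions unmet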
# AID977621 = growth inhibition of wild-type GFP E. coli, dose response, H69 mutant RFP, cherry-pick; E. coli wild-type GFP strain growth, fluorescence, 24 h; shares compounds with Ecoli rRNA inh; AID 977621; 1,900 tested, under 10 active; activity change, negative = inhibition at 50 µM;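 active means Wild-type ribosome reporter drop at least double the humanized mutant ribosome reporter drop, growth loss under a set limit; inconclusive means no clear call, values can overlap the other calls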;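 further: wild-type GFP and H69 mutant RFP strains grown together 50/50 in each well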
# AID977628 = growth of wild-type and h24-humanized E. coli strains – h24 mutant RFP vs wild-type GFP, cherry-pick, dose response | 1,900 tested, under 10 active | activity change, negative = inhibition at 50 µM | E. coli WT GFP strain growth, fluorescence, 24 h | shares compounds with Ecoli rRNA inh | AID 977628;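 active means compound lowering the normal-ribosome reporter at least twice as much as the humanized-ribosome reporter, growth loss under a set limit; inconclusive means no clear call, values can overlap the other calls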;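 further: wild-type GFP and h24 humanized RFP strains co-cultured 1 to 1 per well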
# The depositor's hits bear a star; ? = inconclusive; . = no result given; ! = a repeat was not active.
SMILES,SIRT5 block,PGC1a acetyl inh,Cneo AK release,C2C12 statin,S100A4 MyoIIA,Ecoli rRNA inh,AID977621,AID977628
COCC(C)n1c(C)cc(C(=O)COC(=O)c2n[nH]c3ccccc23)c1C (stereo not drawn),.,-10,.,.,.,.,.,.
COCCn1c(C)cc(C(=O)CSc2nc3ccccc3s2)c1C,.,8,0,-34,.,.,.,.
CCCCc1ccc(Nc2nc(CCC)cc(=O)[nH]2)cc1,.,-6,0,2,.,.,.,.
OC[C@@H]1CN(Cc2ccc(-c3ccccc3)cc2)C[C@H](n2cnc3c(NCc4ccco4)ncnc32)O1,2,24,1,7,-16,-2,.,.
[O-][n+]1ccccc1/C=C/c1ccccc1,-2,12,.,.,-8,-26*,-11,?
O=S(=O)(c1ccc(F)cc1)N1C[C@@H]2N[C@H](C1)C2c1ccc(/C=C/c2ccccc2)cc1 (stereo partly drawn),.,-2,.,.,.,-28*!,-1.3,.
O=C(Nc1ncccn1)c1ccc([N+](=O)[O-])o1,3,.,.,.,11,-18*,-7.4,?
Cc1ccc(N2C(=S)NC3c4cc(Cl)ccc4OC2(C)C3C(=O)N(C)C)cc1 (stereo not drawn),1,3,4,3,0,-22*,-13,?
O=C(CCC(=O)c1cccs1)OCC(=O)c1ccc(Cl)s1,-1,.,0,11,0,-18*,-16,.
C[C@H]1CN([C@@H](C)CO)S(=O)(=O)c2ccc(-c3ccncc3)cc2O[C@H]1CN(C)C(=O)C1CCCCC1,.,7,.,-20,.,-6,.,.
O=C(c1cnc2n(c1=O)CCS2)N1CCN(c2ccc([N+](=O)[O-])cc2)CC1,5,-17,0,-1,0,-5,.,.
CCCNc1ccc(C(=O)OCC)cc1[N+](=O)[O-],-1,-11,1,-1,4,-31*,-6.2,-12
COC(=O)c1cc2c(c3c4cc(F)ccc4n(S(=O)(=O)c4ccccc4)c13)C(=O)N(Cc1ccco1)C2,.,.,.,.,-5,-18*,-2.1,?
C[C@@H]1CCCCO[C@@H](CN(C)C(=O)Nc2ccc3c(c2)OCO3)[C@@H](C)CN([C@H](C)CO)C(=O)c2cc(NC(=O)Cc3ccccc3)ccc2O1,.,-8,-2,.,.,2,.,.
COc1ccc(C#Cc2ccc3c(c2)[C@@H]2[C@@H](CCN2Cc2nccs2)[C@@H](CO)N3)cc1,.,1,4,-4,.,-22*,.,?
C[C@@H]1CN([C@H](C)CO)C(=O)c2cc(NC(=O)Cc3ccccc3)ccc2O[C@@H](C)CCCCO[C@H]1CN(C)Cc1ccncc1,1,13,-3,10,-2,1,.,.
COc1ccccc1C(=O)COC(=O)c1cccs1,-2,6,-3,-6,4,-24*,-25,-18
COc1ccc(C=C(C#N)C(=O)c2ccccc2)cc1,.,.,.,.,1,.,.,.
CCOc1ccc2nc(SCC(=O)Nc3nonc3C)[nH]c2c1,-3,-1,.,.,0,-20*,-15,-10
CC(=O)Nc1ccc(-c2ccnc3c2CC(C)(C(=O)Nc2ccc4c(c2)OCO4)O3)cc1 (stereo not drawn),-8,-10,-1,-11,2,-23*,-12,.
C/C=C/c1ccc([C@H]2[C@@H](CO)N(C(C)=O)[C@H]2CN(CC(C)C)C(C)=O)cc1,.,-13,-1,10,.,-1,.,.
CC(=O)/C=C\c1ccccc1OC(=O)c1cc2ccccc2oc1=O,-3,10,0,16,0,3,.,.
